In the library only some 4.8% were active in any assay of this set; here they are far more common.
PAFAH2 inh – PAFAH2 enzyme inhibitors, primary screen, biochemical, fluorescence polarization, human | Platelet-activating factor acetylhydrolase 2, cytoplasmic (Homo sapiens), Q99487 | recombinant PAFAH2, FP-rhodamine activity probe | inhibition, % at 3.39 µM | actives 0.99% (n = 340,000) | AID 492956, 2010;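 active = inhibition above the mean over all tested compounds plus 3 SD, cut at about 30% in these data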;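 note: inhibitors block probe labeling of enzyme so polarization drops; 0% = enzyme with DMSO and 100% = wells lacking PAFAH2 protein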
PAFAH1B3 FP inh – PAFAH1B3 enzyme inhibitors, primary screen, biochemical, fluorescence polarization, human | recombinant PAFAH1B3, FP-rhodamine probe | actives 0.28% (n = 340,000) | Platelet-activating factor acetylhydrolase IB subunit alpha1 (Homo sapiens), Q15102 | inhibition, % at 3.39 µM;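 active = inhibition above the screen-wide average of all tested compounds plus 3 SD, cut at about 25% in these data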;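 note: 0% = enzyme with DMSO only and 100% = wells lacking PAFAH1B3 protein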
Target sequence (Q15102 whole entry, looked up): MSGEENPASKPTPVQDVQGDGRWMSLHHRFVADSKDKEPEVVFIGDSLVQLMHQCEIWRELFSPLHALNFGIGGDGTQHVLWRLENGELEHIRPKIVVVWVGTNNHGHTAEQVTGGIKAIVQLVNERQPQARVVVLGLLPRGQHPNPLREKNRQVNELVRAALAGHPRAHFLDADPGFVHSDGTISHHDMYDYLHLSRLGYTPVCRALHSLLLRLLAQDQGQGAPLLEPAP
GRIN3A LBD mod – binders of NR3A ligand-binding domain, primary screen, biophysical, differential scanning fluorimetry, uHTS; AID 1259313, 2017; NR3A LBD differential scanning fluorimetry, Tm shift; 0% = protein alone, 100% = glycine-bound protein; Tm shift relative to glycine control, % at 25 µM; Glutamate receptor ionotropic, NMDA 3A (GRIN3A) ligand-binding domain; actives 2.5% (n = 340,000);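 active = melting temperature shift of at least 10% of the positive control shift, at one fixed dose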
PAFAH1B2 inh – PAFAH1B2 enzyme inhibitors, primary screen, biochemical, fluorescence polarization, human; Platelet-activating factor acetylhydrolase IB subunit alpha2 (Homo sapiens), P68402; inhibition, % at 3.39 µM; actives 1.2% (n = 340,000); recombinant PAFAH1B2, FP-rhodamine activity probe;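 active = inhibition above the mean of all tested compounds plus 3 SD, cut at about 24% in these data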;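 note: 0% = enzyme with DMSO and 100% = wells lacking PAFAH1B2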
Target sequence (P68402 whole entry, looked up): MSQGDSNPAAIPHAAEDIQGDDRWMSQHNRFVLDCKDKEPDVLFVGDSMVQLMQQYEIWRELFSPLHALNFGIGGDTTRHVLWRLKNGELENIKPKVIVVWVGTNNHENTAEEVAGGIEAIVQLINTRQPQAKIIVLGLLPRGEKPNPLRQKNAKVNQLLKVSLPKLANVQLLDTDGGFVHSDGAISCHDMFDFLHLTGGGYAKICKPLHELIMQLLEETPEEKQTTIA
pPAFAH FP inh – pPAFAH enzyme inhibitors, primary screen, biochemical, fluorescence polarization, human; AID 463082, 2010; recombinant pPAFAH, FP-rhodamine probe fluorescence polarization; actives 1.5% (n = 330,000); inhibition, % at 3.39 µM;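 active = inhibition above the mean inhibition across the screen plus 3 SD, cut at about 25% in these data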;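 note: inhibitors block binding of the rhodamine activity-based probe so polarization drops; 0% = enzyme with DMSO and 100% = wells lacking pPAFAH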
UCH37 inh – inhibitors of human UCH37 deubiquitinase, primary screen, biochemical, Ub-AMC cleavage, fluorescence. purified proteasome/UCH37. inhibition, % (concentration not given with the values). actives 0.33% (n = 330,000);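 active = mean inhibition over replicate wells above about 20%, limit read from the data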;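 note: 0% = compound-free wells with enzyme and 100% = wells lacking proteasome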
Target sequence (Q9Y5K5 whole entry, looked up): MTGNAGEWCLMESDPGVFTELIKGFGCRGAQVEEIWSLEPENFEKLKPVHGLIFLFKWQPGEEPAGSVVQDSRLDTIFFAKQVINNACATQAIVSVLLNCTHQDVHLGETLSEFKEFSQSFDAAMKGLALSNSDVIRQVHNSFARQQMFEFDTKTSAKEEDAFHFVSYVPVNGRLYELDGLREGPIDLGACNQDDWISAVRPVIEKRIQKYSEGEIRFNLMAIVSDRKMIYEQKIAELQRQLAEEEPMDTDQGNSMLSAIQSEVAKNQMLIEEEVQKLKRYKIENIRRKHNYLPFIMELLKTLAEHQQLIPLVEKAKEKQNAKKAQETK
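system = Proteasome-associated human UCH37 deubiquitinase | amount = 0.15 nM proteasome as dispensed | medium = pH 7.4 Tris-HCl (50 mM) with ovalbumin, ATP-MgCl2, DTT | incubation = 30 min preincubation with enzyme, 25 min cleavage at room temperature | detection = AMC fluorescence 355/460 nm | read-out basis = percent inhibition | controls = no-proteasome and no-compound wells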
PAFAH2 confirm – PAFAH2 enzyme inhibitors, confirmation, biochemical, fluorescence polarization, human; AID 493030, 2011; recombinant PAFAH2, FP-rhodamine activity probe; shares compounds with PAFAH2 inh; inhibition, % at 3.39 µM; actives 65% (n = 2,300);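 active = mean inhibition over three repeats above a set limit taken from the earlier primary screen, cut at about 30% in these data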;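 note: inhibitor blocks binding of rhodamine activity probe so polarization falls; 0% = enzyme with DMSO and 100% = wells lacking PAFAH2 protein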
* hit, by the source's call; . = no result shown.

SMILES | PAFAH2 inh | PAFAH1B3 FP inh | GRIN3A LBD mod | PAFAH1B2 inh | pPAFAH FP inh | UCH37 inh | PAFAH2 confirm
O=C(NNc1nc2ccccc2s1)Nc1ccc(F)cc1 | -2.2 | 5.0 | -12.8 | 1.3 | 0.6 | . | .
O=C(NN=Cc1ccccn1)C(=O)N1CCCCCC1 | . | . | . | . | . | 3.3 | .
COc1ccccc1CNC(=O)COC(=O)c1ccc(N2CCCC2=O)cc1 | 60.2* | 6.9 | -3.7 | 8.1 | -0.5 | 0.8 | 46.4*
O=C(NCCc1ccccc1)C(=O)NCC1OCCCN1S(=O)(=O)c1cc(F)ccc1F (centres undefined) | 1.8 | 6.1 | 8.2 | 8.5 | -4.3 | 1.6 | .
CC1=NOC(=O)/C1=C\c1ccc(-c2cccc(Cl)c2)o1 | 31.3* | 8.0 | -3.3 | 8.8 | 6.7 | 0.3 | 22.6
Cc1c(NS(=O)(=O)c2cccc(C(=O)OCC(=O)c3ccc(Cl)cc3)c2)c(=O)n(-c2ccccc2)n1C | 30.2* | 0.2 | 1.4 | 10.2 | . | 1.5 | 9.1
COc1ccc(C(=O)OCC(=O)NCC2CCCO2)cc1S(=O)(=O)N1CCCc2ccccc21 (centres undefined) | 33.9* | -1.7 | -2.1 | 6.0 | 9.9 | 2.6 | 27.2
CC1CCN(c2nc(-c3cccnc3)nc3scc(-c4ccccc4)c23)CC1 | -3.5 | 6.0 | 0.6 | -2.8 | 1.0 | 1.5 | .
CCOC(=O)C1=C(c2ccccc2)N=c2sc(=Cc3cccc(O)c3)c(=O)n2C1c1cccs1 (centres undefined) | . | . | . | . | . | 0.3 | .
Cc1ccn(C(=O)c2ccc(NC(=O)CC(C)C)cc2)n1 | 62.4* | 1.5 | 1.1 | -1.2 | -0.9 | . | 55.8*
C(=NNc1nncc2ccccc12)c1ccccc1 | . | . | . | . | . | -3.3 | .
Nc1nonc1-n1nnc(C(=O)NN=Cc2ccc(Cl)cc2Cl)c1CN1CCOCC1 | . | . | . | . | . | 7.6 | .
CCc1ccc(NC(=O)COC(=O)CCc2nc3cc(S(=O)(=O)N(CC)CC)ccc3n2C)cc1 | 62.6* | 6.9 | -9.2 | 5.6 | 5.8 | 1.0 | 74.7*
CC1CC1C(=O)OCC(=O)Nc1ncc(Cl)cc1Cl (centres undefined) | 31.2* | 8.4 | -2.6 | 2.9 | 17.4 | 3.9 | 17.3
COc1ccccc1CNC(=O)COC(=O)c1ccc(Cl)c(N)c1 | 33.0* | 0.7 | 0.9 | -1.2 | 16.0 | -6.2 | 35.0*
CC(C)NC(=S)NN=Cc1c[nH]c2ccccc12 | . | . | . | . | . | -0.2 | .
Cc1ccc(C2C(C#N)=C(N)Oc3n[nH]c(C)c32)cc1 (centres undefined) | 5.7 | 8.4 | 1.7 | 9.9 | 2.8 | 3.4 | .
O=C(O)Cc1ccc(O)cc1 | 4.6 | 8.3 | -1.7 | 1.9 | 2.4 | -2.0 | .
CN(C)c1ccc(C=NNc2nc3ccccc3o2)cc1 | . | . | . | . | . | -34.4 | .
Cc1ccc(C(=O)NN=Cc2ccc(-c3cccc(Cl)c3)o2)cn1 | . | . | . | . | . | -6.5 | .
COc1ccccc1/C=C/C(=O)OCC(=O)NCc1ccco1 | 61.9* | 8.3 | -1.6 | 4.7 | 4.5 | -38.4 | 52.8*
CCOC(=O)Cc1cc(=O)[nH]c(N=C(N)Nc2ccc(C)cc2C)n1 | . | . | . | . | . | 3.4 | .
CCC(=O)NC(=S)Nc1ccc(NC(=O)c2ccco2)cc1 | 2.3 | -2.9 | 3.0 | -1.7 | 2.6 | 5.3 | .
O=C1OC2(CCCCC2)OC(=O)C1=CNc1nc2ccccc2s1 | 41.1* | 3.9 | 6.0 | 8.6 | -1.6 | -56.4 | 20.6
Cc1ccc(NC(=O)COC(=O)C2C3CC4OC(=O)C2C4C3)cc1 (centres undefined) | 55.2* | 3.5 | -1.7 | 2.1 | -3.1 | 4.6 | 55.0*
SMILES | PAFAH2 inh | PAFAH1B3 FP inh | GRIN3A LBD mod | PAFAH1B2 inh | pPAFAH FP inh | UCH37 inh | PAFAH2 confirm
O=C(NN=Cc1c(Cl)cccc1Cl)c1ccccc1F | . | . | . | . | . | 4.0 | .
CCN(c1ccccc1)S(=O)(=O)c1ccc(OC)c(NC(=O)Cc2ccccc2OC)c1 | 29.8* | 7.5 | 3.6 | 0.1 | 0.9 | 5.2 | 16.3
CC1CCC(NC(=O)COC(=O)c2ccco2)CC1 (centres undefined) | 66.9* | -0.2 | 1.0 | 5.6 | -5.2 | 3.3 | 64.8*
Cc1ccc(S(=O)(=O)N=C(c2ccccc2)N2CCOCC2)c(C)c1 | . | . | . | . | . | 0.4 | .
Cc1nc2cc(N3CCN(C)CC3)c(NC(=O)Cc3ccccc3)cc2c(=O)n1Cc1ccccc1 | 41.7* | 5.7 | -5.6 | -2.7 | 6.1 | -1.8 | 26.7
Cc1cc(C=c2sc3nc4ccccc4n3c2=O)c(C)n1-c1ccc(C(=O)O)cc1 | . | . | . | . | . | -5.5 | .
CN(C)C=Nc1cc(=O)[nH]c(=O)n1Cc1ccccc1 | . | . | . | . | . | 1.6 | .
COc1ccc(-c2cc(C(=O)Nc3cc(C)on3)no2)cc1OC | 61.8* | 10.1 | 0.9 | 0.8 | -0.7 | -70.1 | -3.1
COc1ccc(/C=C/c2nc3ccccc3c(=O)o2)cc1 | 62.2* | 2.7 | -2.2 | 10.9 | -5.7 | . | 57.5*
O=C(OCC(=O)c1ccc(Cl)s1)c1ccc(CO)cc1 | 60.8* | 5.0 | 0.8 | 4.6 | -1.2 | 1.1 | 51.0*
CCOc1cc(C=NNC(=O)C2CC2)ccc1OC(C)C | . | . | . | . | . | 2.8 | .
Cc1cccn2c(=O)c3cc(S(=O)(=O)c4ccccc4)c(=N)n(Cc4cccnc4)c3nc12 | 37.9* | 10.1 | -1.7 | 5.5 | 3.5 | -24.2 | 32.6*
Cc1cccc(C(=O)Oc2ccc(C=NO)cc2)c1 | . | . | . | . | . | 3.3 | .
O=C(Nc1cc(Cl)ccc1O)C1CC(c2ccccc2Cl)=NO1 (centres undefined) | 32.8* | -5.4 | 7.4 | -0.9 | . | 1.9 | 22.2
O=C(NN=Cc1ccco1)C1(O)c2ccccc2-c2ccccc21 | . | . | . | . | . | 2.3 | .
CC(=O)Nc1ccc(NC(=S)NC(=O)/C=C/c2ccc(Cl)cc2)cc1 | 0.8 | -2.4 | -5.1 | 3.9 | -5.3 | 7.7 | .
COc1ccc(S(=O)(=O)N(C)CC(=O)NC2CCCCC2)cc1OC | 6.1 | -2.1 | 4.1 | -2.7 | -0.5 | 1.8 | .
CCN(CC)S(=O)(=O)c1ccc2c(c1)nc(CCC(=O)OCC(=O)N1CCc3ccccc31)n2C | 70.7* | 7.2 | 2.7 | 5.2 | 3.2 | 3.8 | 81.6*
COc1ccc(C(=O)OCC(=O)NC2CC2)cc1F | 49.4* | 8.9 | 0.2 | 0.9 | 0.3 | 3.1 | 30.5*
O=C1Nc2ccc(F)cc2C12Nc1ccccc1-c1nnc(SCc3ccccc3F)nc1O2 (centres undefined) | 35.1* | 5.7 | -2.5 | 8.9 | 5.2 | 2.7 | 15.0
